Assay results reported in ChEMBL document CHEMBL4619773, “Chemoreactive-Inspired Discovery of Influenza A Virus Dual Inhibitor to Block Hemagglutinin-Mediated Adsorption and Membrane Fusion” (J Med Chem, 2020).
pIC50, pKd: −log10 of the molar value. Active and inactive are the calls of the source. The rule behind the calls is not given here.

Experiments:
[1] = Cytotoxicity in dog MDCK cells assessed as reduction in cell viability incubated for 48 hrs by crystal violet staining based assay; set-up: species or system Canis lupus familiaris
Influenza A virus [2] = assay: Antiviral activity against Influenza A virus (A/Puerto Rico/8/1934(H1N1)) infected in MDCK cells assessed as inhibition of virus-induced cytopathic effect incubated for 48 hrs by crystal violet staining based assay; format: functional, organism-based
Method in brief: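 MDCK cells were infected at MOI 0.1, the inoculum was removed, and compounds were added in triplicate. After 48 h the cells were fixed in 4% formaldehyde (20 min, RT) and stained with 0.1% crystal violet (30 min). Dye was solubilized in methanol and read at 570 nm.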

[3] = Selectivity index, ratio of CC50 for cytotoxicity in dog MDCK cells assessed as reduction in cell viability incubated for 48 hrs by crystal violet staining based assay to […] in dog MDCK cells assessed as reduction in cell viability incubated for 48 hrs by crystal violet staining based assay
Influenza A virus [4] = assay: Antiviral activity against Influenza A virus (A/Puerto Rico/8/1934(H1N1)) infected in Kunming mouse assessed as mouse survival at 10 mg/kg/day, po starting 4 hrs after viral challenge and continued for 7 days by plaque assay; format: functional
Method in brief: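 Groups of 10 female Kunming mice were infected intranasally with PR8 (1000 PFU/mouse) on day 0 and dosed once daily for seven days. Weight and clinical signs were recorded daily. Mice losing more than 25% of pre-infection weight were scored dead and euthanized; survivors were killed on day 14.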

Influenza A virus [5] = assay: Antiviral activity against Influenza A virus (A/Puerto Rico/8/1934(H1N1)) infected in Kunming mouse assessed as decrease in lung IL6 level at 10 mg/kg/day, po starting 4 hrs after viral challenge and continued for 4 days by ELISA; format: functional, organism-based
Method in brief: (§1)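 Four-week-old female Kunming mice received PR8 intranasally (500 PFU/mouse in 40 µL PBS) and were then dosed once daily orally or intranasally. Lungs were collected on day 4, and TNF-α and IL-6 in lung tissue were measured by ELISA.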

Influenza A virus [6] = assay: Antiviral activity against Influenza A virus (A/Puerto Rico/8/1934(H1N1)) infected in Kunming mouse assessed as decrease in lung TNFalpha level at 10 mg/kg/day, po starting 4 hrs after viral challenge and continued for 4 days by ELISA; format: functional, organism-based; method in brief: as §1
[7] = molecular target: Hemagglutinin (Influenza A virus (A/Puerto Rico/8/1934(H1N1)), UniProt P03452); assay: Binding affinity to Influenza A virus (A/Puerto Rico/8/1934(H1N1)) Hemagglutinin at 1.5625 to 50 uM by SPR assay; details: for pKd: read-out: Kd
Chain of Hemagglutinin (Influenza A virus (A/Puerto Rico/8/1934(H1N1)), UniProt P03452) (P03452 whole entry): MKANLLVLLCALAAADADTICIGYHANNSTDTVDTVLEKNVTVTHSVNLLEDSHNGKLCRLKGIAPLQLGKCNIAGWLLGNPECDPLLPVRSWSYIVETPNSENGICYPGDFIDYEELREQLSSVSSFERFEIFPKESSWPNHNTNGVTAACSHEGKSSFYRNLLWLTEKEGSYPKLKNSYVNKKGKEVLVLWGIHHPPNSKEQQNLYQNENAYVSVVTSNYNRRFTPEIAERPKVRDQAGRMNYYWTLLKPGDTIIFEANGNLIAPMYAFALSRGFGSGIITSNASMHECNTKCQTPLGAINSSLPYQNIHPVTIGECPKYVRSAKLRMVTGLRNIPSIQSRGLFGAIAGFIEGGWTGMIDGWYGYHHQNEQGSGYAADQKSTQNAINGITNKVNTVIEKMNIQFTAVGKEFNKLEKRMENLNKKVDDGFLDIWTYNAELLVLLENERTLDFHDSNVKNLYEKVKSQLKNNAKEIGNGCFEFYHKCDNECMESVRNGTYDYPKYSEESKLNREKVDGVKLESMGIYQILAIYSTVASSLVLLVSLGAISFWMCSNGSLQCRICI
Method in brief: (§2)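 HA protein was immobilized on CM5 chips. Compound (50, […], 12.5, 6.25, 3.125, 1.5625 µM) was injected for 2 min, followed by a 10-min PBST wash and regeneration with 2 mM NaOH for 30 s. Runs were at 25 °C with 2 µl/s flow, using a blank HA-free reference channel. KD was obtained from kinetic fitting.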

[8] = tested on: Influenza A virus (A/Aichi/2/1968(H3N2)); assay: Binding affinity to Influenza A virus (A/Aichi/2/1968(H3N2)) Hemagglutinin at 1.5625 to 50 uM by SPR assay; method in brief: as §2

CC(=O)c1cc(C)c(O)c(Cc2[nH]c3ccc(C)cc3c2Cc2c(O)c(C)cc(C(C)=O)c2O)c1O
CC50 at 48 h [1]: 681 µM | pIC50 (Influenza A virus [2]): 4.40 | Ratio CC50/IC50 [3]: 17.1

CCOC(=O)C1=C[C@@H](OC(CC)CC)[C@H](NC(C)=O)[C@@H](N)C1 [OSELTAMIVIR]
survival at 10 mg/kg/day (Influenza A virus [4]): 100% | Activity (Influenza A virus [5]): Active | Activity (Influenza A virus [6]): Active

CC(=O)c1cc(C)c(O)c(Cc2c(Cc3c(O)c(C)cc(C(C)=O)c3O)n(Cc3c(O)c(C)cc(C(C)=O)c3O)c3ccccc23)c1O
pIC50 (Influenza A virus [2]): < 4.00

NC(=O)c1ncn([C@@H]2O[C@H](CO)[C@@H](O)[C@H]2O)n1 [RIBAVIRIN]
pIC50 (Influenza A virus [2]): 4.01 | Ratio CC50/IC50 [3]: 20.8

CC(=O)c1cc(C)c(O)c(Cc2c[nH]c3ccccc23)c1O
Kd [7]: Not Active

CCOC(=O)c1c(CSc2ccccc2)n(C)c2cc(Br)c(O)c(CN(C)C)c12 [UMIFENOVIR]
pIC50 (Influenza A virus [2]): 4.49 | Ratio CC50/IC50 [3]: 10.4 | pKd [7]: 4.95 | Activity [8]: Active

CC(=O)c1cc(C)c(O)c(CNc2cc(C(F)(F)F)cc(C(F)(F)F)c2)c1O
pIC50 (Influenza A virus [2]): < 4.00

CC(=O)NC1[C@H]([C@H](O)[C@H](O)CO)O[C@@](O[C@H]2[C@@H](O)[C@@H](CO)O[C@@H](O[C@@H]([C@H](O)[C@@H](O)C=O)[C@H](O)CO)[C@@H]2O)(C(=O)O)C[C@@H]1O (stereo not given in full)
pKd [7]: 5.35 | Activity [8]: Active

CC(=O)c1cc(C)c(O)c(Cc2[nH]c3cccc(Br)c3c2Cc2c(O)c(C)cc(C(C)=O)c2O)c1O
pIC50 (Influenza A virus [2]): < 4.00

CC(=O)c1cc(C)c(O)c(Cc2c(Cc3c(O)c(C)cc(C(C)=O)c3O)n(Cc3c(O)c(C)cc(C(C)=O)c3O)c3cccc(Br)c23)c1O
pIC50 (Influenza A virus [2]): < 4.00

CC(=O)c1cc(C)c(O)c(Cc2cn(Cc3c(O)c(C)cc(C(C)=O)c3O)c3cccc(Br)c23)c1O
pIC50 (Influenza A virus [2]): < 4.00
